# Assay results reported in ChEMBL document CHEMBL4680104, “Structure-Based Optimization of Small-Molecule Inhibitors for the β-Catenin/B-Cell Lymphoma 9 Protein-Protein Interaction” (J Med Chem, 2018).
# Activity calls are given as the source filed them. The calls are words filed in the database; no cut-off is given here.
# Legend:
# [1] = system: SW480; assay: Cytotoxicity in human SW480 cells assessed as reduction in cell viability incubated for 72 hrs by MTS assay; type: functional, cell-based; details: SW480, 72 h
# Outline: (§1)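 Cells seeded at 5 × 10^3 cells/well, kept overnight at 37 °C, then exposed to inhibitors at various concentrations for 72 h. Viability read with a freshly mixed PMS (0.92 mg/mL) : MTS (2 mg/mL) reagent at 1:19, incubated 3 h at 37 °C, A490 measured. […] Triplicate; mean ± SD.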
# [2] = biological target: T1, beta-catenin-B-cell lymphoma 9 protein complex (Homo sapiens, UniProt P35222); assay: Inhibition of protein interaction between C-terminal 6x-histidine tagged full-length beta-catenin (1 to 781 residues) (unknown origin)/N-terminal biotinylated human BCL9 ( 350 to 375 residues) incubated for 1 hr by Alpha-screen competitive inhibition assay; type: protein-complex assay
# T1 sequence (P35222 whole entry): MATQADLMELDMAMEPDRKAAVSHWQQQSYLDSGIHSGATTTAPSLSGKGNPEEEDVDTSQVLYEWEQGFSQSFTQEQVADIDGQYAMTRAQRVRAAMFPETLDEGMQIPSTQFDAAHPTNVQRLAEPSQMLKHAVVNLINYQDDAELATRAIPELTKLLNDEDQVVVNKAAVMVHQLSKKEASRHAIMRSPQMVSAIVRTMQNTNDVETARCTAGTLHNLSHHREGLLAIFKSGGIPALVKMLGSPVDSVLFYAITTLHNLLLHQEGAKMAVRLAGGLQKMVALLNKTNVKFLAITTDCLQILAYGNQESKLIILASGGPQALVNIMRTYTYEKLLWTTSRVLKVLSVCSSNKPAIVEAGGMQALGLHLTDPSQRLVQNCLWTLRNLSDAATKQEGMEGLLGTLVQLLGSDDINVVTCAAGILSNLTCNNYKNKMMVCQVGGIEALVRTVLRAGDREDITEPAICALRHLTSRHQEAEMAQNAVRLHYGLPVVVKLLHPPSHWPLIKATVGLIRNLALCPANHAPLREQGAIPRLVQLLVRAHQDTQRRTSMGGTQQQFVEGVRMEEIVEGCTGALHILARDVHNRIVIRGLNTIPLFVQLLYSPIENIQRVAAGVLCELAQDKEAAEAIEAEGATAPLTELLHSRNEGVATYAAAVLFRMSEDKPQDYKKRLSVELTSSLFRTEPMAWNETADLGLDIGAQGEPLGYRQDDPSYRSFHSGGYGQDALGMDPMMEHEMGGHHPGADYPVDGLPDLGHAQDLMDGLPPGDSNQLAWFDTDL
# T1 sequence (O00512 whole entry): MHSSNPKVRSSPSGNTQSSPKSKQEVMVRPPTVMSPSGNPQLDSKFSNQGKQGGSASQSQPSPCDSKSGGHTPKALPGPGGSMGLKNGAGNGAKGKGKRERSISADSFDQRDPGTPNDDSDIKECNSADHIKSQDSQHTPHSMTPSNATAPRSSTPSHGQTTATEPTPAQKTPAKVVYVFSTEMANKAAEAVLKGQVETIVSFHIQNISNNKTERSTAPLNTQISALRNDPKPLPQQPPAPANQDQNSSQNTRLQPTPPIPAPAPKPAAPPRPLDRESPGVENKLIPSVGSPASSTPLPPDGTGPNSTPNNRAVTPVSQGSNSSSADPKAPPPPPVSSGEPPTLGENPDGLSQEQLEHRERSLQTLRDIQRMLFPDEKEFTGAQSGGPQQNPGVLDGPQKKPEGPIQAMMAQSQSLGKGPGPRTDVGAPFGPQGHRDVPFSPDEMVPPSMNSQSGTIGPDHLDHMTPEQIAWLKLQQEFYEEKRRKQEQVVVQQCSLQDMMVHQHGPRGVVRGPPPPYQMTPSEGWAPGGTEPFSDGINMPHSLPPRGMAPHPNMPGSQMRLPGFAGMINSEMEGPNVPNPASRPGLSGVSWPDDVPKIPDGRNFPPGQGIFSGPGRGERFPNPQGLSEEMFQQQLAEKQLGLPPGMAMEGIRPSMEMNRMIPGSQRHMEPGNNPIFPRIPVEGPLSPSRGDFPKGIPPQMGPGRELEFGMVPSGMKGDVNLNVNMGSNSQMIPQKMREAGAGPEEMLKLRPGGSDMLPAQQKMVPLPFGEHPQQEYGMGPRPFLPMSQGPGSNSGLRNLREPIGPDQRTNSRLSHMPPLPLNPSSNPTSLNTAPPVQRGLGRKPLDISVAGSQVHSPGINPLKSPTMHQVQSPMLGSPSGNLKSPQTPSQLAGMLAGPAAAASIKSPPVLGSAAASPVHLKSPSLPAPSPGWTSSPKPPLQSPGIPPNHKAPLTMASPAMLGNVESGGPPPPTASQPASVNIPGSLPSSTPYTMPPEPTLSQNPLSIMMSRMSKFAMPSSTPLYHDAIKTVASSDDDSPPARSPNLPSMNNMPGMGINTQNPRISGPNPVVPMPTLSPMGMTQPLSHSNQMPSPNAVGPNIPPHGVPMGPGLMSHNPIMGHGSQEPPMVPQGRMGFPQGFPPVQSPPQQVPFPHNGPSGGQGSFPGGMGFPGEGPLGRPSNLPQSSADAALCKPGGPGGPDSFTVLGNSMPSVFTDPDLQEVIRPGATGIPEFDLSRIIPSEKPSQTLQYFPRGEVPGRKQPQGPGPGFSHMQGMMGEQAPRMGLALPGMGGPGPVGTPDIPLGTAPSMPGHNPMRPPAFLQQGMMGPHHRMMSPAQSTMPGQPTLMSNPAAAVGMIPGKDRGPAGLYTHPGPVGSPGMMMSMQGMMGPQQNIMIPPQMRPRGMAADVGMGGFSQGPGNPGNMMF
# Outline: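 Full-length β-catenin (residues 1–781) with a C-terminal His6 tag was expressed in E. coli BL21(DE3) after IPTG induction at 20 °C. It was purified by Ni-NTA, anion-exchange and size-exclusion chromatography. For the assay, 40 nM β-catenin was preincubated for 30 min at 4 °C with 5 nM biotinylated BCL9 or 10 nM biotinylated E-cadherin. Inhibitor was then added for 1 h at 4 °C, followed by 10 μg/mL donor and acceptor beads for 1 h at 4 °C. IC50 was obtained by nonlinear fit and converted to Ki by the Nikolovska-Coleska method. Triplicate, mean ± SD.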
# [3] = system: SW480; assay: Cytotoxic activity in human SW480 cells at 50 to 100 uM incubated for 4 hrs by LDH release assay; type: cell-based; details: sw480, 4 h, dose 50-100 µM
# Outline: (§2)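 SW480 cells were seeded at 2 × 10^4 cells/well and kept overnight at 37 °C. They were then exposed to a range of inhibitor concentrations for 4 h. LDH in the culture supernatant was measured with a diagnostic kit by absorbance at 490 nm. Percent cytotoxicity was calculated from experimental release against maximum release, with background subtracted. Run in triplicate.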
# [4] = system: A549; assay: Cytotoxicity in human A549 cells assessed as reduction in cell viability incubated for 72 hrs by MTS assay; type: functional, cell-based; details: A549, 72 h; outline: as §1
# [5] = biological target: T1, beta-catenin-B-cell lymphoma 9 protein complex; assay: Inhibition of protein interaction between beta-catenin (unknown origin)/BCL9 in human SW480 cells transfected with beta-catenin assessed as reduction in Wnt/beta-catenin transactivation incubated for 24 hrs by Wnt-responsive TOP-Flash luciferase reporter assay; type: cell-based
# [6] = system: MDA-MB-231; assay: Cytotoxicity in human MDA-MB-231 cells assessed as reduction in cell viability incubated for 72 hrs by MTS assay; type: functional, cell-based; details: MDA-MB-231, 72 h
# Outline: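 Triple-negative breast cancer line seeded at 5 × 10^3 cells/well, held overnight at 37 °C, then exposed to inhibitor over a concentration range for 72 h. Viability read out with a fresh 1:19 mix of PMS (0.92 mg/mL) and MTS (2 mg/mL), incubated 3 h at 37 °C, A490 measured.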
# [7] = biological target: T2, beta-catenin-B-cell lymphoma 9 protein complex (Homo sapiens) (UniProt P35222+O00512); assay: Inhibition of protein interaction between beta-catenin (unknown origin)/BCL9 in human HEK293 cells transfected with beta-catenin assessed as reduction in Wnt/beta-catenin transactivation incubated for 24 hrs by Wnt-responsive FOP-Flash luciferase reporter assay
# [8] = biological target: T2, beta-catenin-B-cell lymphoma 9 protein complex (Homo sapiens); assay: Inhibition of protein interaction between beta-catenin (unknown origin)/BCL9 in HEK293 cells transfected with beta-catenin assessed as reduction in Wnt/beta-catenin transactivation incubated for 24 hrs by Wnt-responsive FOP-Flash luciferase reporter assay; type: cell-based
# Outline: (§3)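 HEK293 cells were cotransfected using FuGENE6 with 45 ng TOPFlash or FOPFlash reporter, 135 ng pcDNA3.1-β-catenin and 20 ng pCMV-RL normalization reporter. After 24 h in DMEM with 10% FBS at 37 °C, inhibitors or DMSO were added for 24 h. Reporter activity was read with a dual luciferase system, normalized, and compared with DMSO-treated cells. Triplicate.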
# [9] = system: HCT-116; assay: Cytotoxicity in human HCT-116 cells assessed as reduction in cell viability incubated for 72 hrs by MTS assay; type: functional, cell-based; details: HCT-116, 72 h; outline: as §1
# [10] = biological target: T1, beta-catenin-B-cell lymphoma 9 protein complex; assay: Inhibition of protein interaction between beta-catenin (unknown origin)/BCL9 in HEK293 cells transfected with beta-catenin assessed as reduction in Wnt/beta-catenin transactivation incubated for 24 hrs by Wnt-responsive TOP-Flash luciferase reporter assay; type: cell-based; outline: as §3
# [11] = system: SW480; assay: Cytotoxic activity in human SW480 cells at 800 uM incubated for 4 hrs by LDH release assay; type: cell-based; details: sw480, 4 h; outline: as §2
Structure (SMILES),IC50 [1] [µM],Ki [2] [µM],Activity [3],IC50 [4] [µM],IC50 [5] [µM],IC50 [6] [µM],inhibition [7],inhibition [8],IC50 [9] [µM],IC50 [10] [µM],Activity [11]
Cl.Cl.O=C(Nc1cnc(O[C@H]2CCNC2)c(-c2ccc(F)cc2)c1)c1cnc(O[C@H]2CCNC2)c(-c2ccc(F)c(F)c2)c1,9.9,7.3,Toxic,–,–,–,–,–,–,–,–
Cc1ccc(-c2cc(NC(=O)c3ccc(O[C@H]4CCNC4)c(-c4ccc(F)c(F)c4)c3)ccc2O[C@H]2CCNC2)cc1.Cl.Cl,1.6,6.5,Toxic,–,–,–,–,–,–,–,–
Cl.Cl.O=C(Nc1ccc(O[C@H]2CCNC2)c(-c2ccccc2C(F)(F)F)c1)c1ccc(O[C@H]2CCNC2)c(-c2ccc(F)c(F)c2)c1,2.6,3.8,Toxic,–,–,–,–,–,–,–,–
Cl.Cl.O=C(Nc1ccc(O[C@H]2CCNC2)c(-c2ccc(F)cc2)c1)c1ccc(O[C@H]2CCNC2)c(-c2ccc(F)nc2)c1,21,19,Non-Toxic,–,–,–,–,–,–,–,–
Cc1ccccc1-c1cc(NC(=O)c2ccc(O[C@H]3CCNC3)c(-c3ccc(F)c(F)c3)c2)ccc1O[C@H]1CCNC1.Cl.Cl,1.2,5.9,Toxic,23,5.2,3.1,Active,Active,5.7,–,–
Cl.Cl.O=C(Nc1ccc(O[C@H]2CCNC2)c(-c2ccc(F)cc2)c1)c1ccc(O[C@H]2CCNC2)c(C2=CCCCC2)c1,3.7,7.1,Toxic,–,8.7,3.4,Active,Active,6.9,–,–
Fc1ccc(-c2cc(-c3cnc4cc(O[C@H]5CCNC5)c(-c5ccc(F)c(F)c5)cc4c3)ccc2O[C@H]2CCNC2)cc1,1.7,2.2,–,7.5,7.9,3.1,Active,Active,2.2,14,–
CC(=O)Nc1cccc(-c2cc(NC(=O)c3ccc(O[C@H]4CCNC4)c(-c4ccc(F)c(F)c4)c3)ccc2O[C@H]2CCNC2)c1.Cl.Cl,160,5.2,–,–,–,–,–,–,–,–,Non-Toxic
Cl.Cl.O=C(Nc1ccc(O[C@H]2CCNC2)c(-c2ccc(F)cc2)c1)c1ccc(O[C@H]2CCNC2)c(C2CCCCC2)c1,6.6,14,Toxic,3.8,–,–,–,–,3.8,–,–
Cl.Cl.O=C(Nc1ccc(O[C@H]2CCNC2)c(-c2ccc(-c3nn[nH]n3)cc2)c1)c1ccc(O[C@H]2CCNC2)c(-c2ccc(F)c(F)c2)c1,86,4.6,–,–,–,–,–,–,–,–,Non-Toxic
Cc1cccc(-c2cc(NC(=O)c3ccc(O[C@H]4CCNC4)c(-c4ccc(F)c(F)c4)c3)ccc2O[C@H]2CCNC2)c1.Cl.Cl,2.2,3.1,Toxic,4.5,–,1.4,–,–,1.4,–,–
Cl.Cl.NC(=O)c1cccc(-c2cc(NC(=O)c3ccc(O[C@H]4CCNC4)c(-c4ccc(F)c(F)c4)c3)ccc2O[C@H]2CCNC2)c1,190,5.6,–,–,–,–,–,–,–,–,Non-Toxic
Cl.Cl.O=C(Nc1cnc(O[C@H]2CCNC2)c(-c2ccc(F)cc2)c1)c1ccc(O[C@H]2CCNC2)c(-c2ccc(F)c(F)c2)c1,1.7,8.2,Toxic,29,7.7,3.1,Active,Active,–,10,–
Cl.Cl.N#Cc1cccc(-c2cc(NC(=O)c3ccc(O[C@H]4CCNC4)c(-c4ccc(F)c(F)c4)c3)ccc2O[C@H]2CCNC2)c1,4.3,4.2,Toxic,–,–,–,–,–,–,> 25,–
Cl.Cl.N#Cc1ccc(-c2cc(NC(=O)c3ccc(O[C@H]4CCNC4)c(-c4ccc(F)c(F)c4)c3)ccc2O[C@H]2CCNC2)cc1,6.1,3.8,Toxic,–,–,–,–,–,–,> 25,–
Cl.Cl.O=C(Nc1ccc(O[C@H]2CCNC2)c(-c2ccc(F)nc2)c1)c1ccc(O[C@H]2CCNC2)c(-c2ccc(F)c(F)c2)c1,15,16,Toxic,–,–,–,–,–,–,–,–
